Compounds with a hit are over-represented: about 1.7% of the library has one in this group of screens.
Hck-Nef inh: inhibitors of Nef-activated human Hck kinase, primary screen, biochemical, Z-Lyte FRET, 384-well, Hck-YEEI; inhibition, % at 20 µM; Recombinant Hck-YEEI plus Nef, Z-Lyte FRET kinase assay; AID 463187, 2010; Tyrosine-protein kinase HCK (Homo sapiens), P08631; hit rate 0.68% among 220,000;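 active = Hck-Nef kinase inhibition above about 50%, limit read from the data; inactive = inhibition below that limit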
Runt-SMMHC FRET: inhibitors of RUNX1 Runt–CBFb-SMMHC binding, primary screen, biochemical, FRET, Cerulean-Runt, Venus-CBFb-SMMHC, uHTS. inhibition, % at 20 µM. AID 1434, 2008. Cerulean-Runt/Venus-CBFb-SMMHC FRET ratio 530/480, 1 h. hit rate 0.74% among 220,000. Runt-related transcription factor 1 (Homo sapiens) + Core-binding factor subunit beta …;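 active = mean inhibition across duplicate retests at 20 µM reaching about 50%, limit read from the data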;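 also: inhibitors lower the FRET ratio by blocking Runt binding to CBFb-SMMHC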
Target sequence (Q01196 whole entry, looked up): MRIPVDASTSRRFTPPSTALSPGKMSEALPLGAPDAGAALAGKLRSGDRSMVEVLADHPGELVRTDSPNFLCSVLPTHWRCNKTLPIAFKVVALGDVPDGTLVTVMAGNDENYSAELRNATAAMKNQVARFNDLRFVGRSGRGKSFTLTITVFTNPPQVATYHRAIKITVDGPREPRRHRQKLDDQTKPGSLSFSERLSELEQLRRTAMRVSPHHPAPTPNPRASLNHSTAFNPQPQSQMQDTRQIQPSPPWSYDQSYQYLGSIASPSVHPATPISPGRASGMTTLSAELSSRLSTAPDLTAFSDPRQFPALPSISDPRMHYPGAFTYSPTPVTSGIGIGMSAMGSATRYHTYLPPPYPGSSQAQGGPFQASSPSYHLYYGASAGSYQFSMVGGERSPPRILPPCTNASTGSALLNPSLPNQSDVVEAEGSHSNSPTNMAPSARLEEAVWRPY
Target sequence (Q13951 whole entry, looked up): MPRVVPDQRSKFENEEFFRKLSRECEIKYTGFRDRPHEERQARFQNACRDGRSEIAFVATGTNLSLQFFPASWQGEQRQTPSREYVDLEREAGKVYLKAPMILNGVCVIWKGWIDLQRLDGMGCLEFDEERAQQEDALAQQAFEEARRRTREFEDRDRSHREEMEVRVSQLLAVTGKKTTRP
RanGTP-Impb inh: inhibitors of RanGTP-importin-beta interaction, primary screen, biochemical, FRET, CFP-Ran, YFP-importin-beta, homogeneous; Ran GTPase (GTP-bound) - importin-beta complex; cell-free CFP-Ran/YFP-importin-beta FRET ratio; inhibition, % (concentration not given with the values); hit rate 1.1% among 300,000;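 active = more than half of the replicate wells show a fall in the fluorescence ratio signal beyond about 16%, limit read from the data, passing the limit was not always enough; inconclusive = exactly half of the replicate wells pass the set limit; inactive = fewer than half of replicates pass the limit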
Runt-CBFb FRET: inhibitors of RUNX1 Runt–CBFb binding, primary screen, biochemical, FRET, Cerulean-Runt, Venus-CBFb, uHTS; Runt-related transcription factor 1 (Homo sapiens) + Core-binding factor subunit beta …; Cerulean-Runt/Venus-CBFb FRET ratio 530/480, 1 h; inhibition, % at 20 µM; hit rate 0.46% among 220,000;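 active = inhibition over about 50% at 20 µM in the single-dose screen, limit read from the data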
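System: Cerulean-labeled Runt domain protein | Quantity: 100 nM of each labeled protein | Schedule: 1 h compound exposure, room temperature | Detection: Fluorescence energy transfer, 422 nm excitation, 530/480 nm emission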
Numbers stand for hits.

For COc1ccc(OCc2nnc(SCC(=O)Nc3ccc(C)cc3)o2)cc1 the results were RanGTP-Impb inh inactive.
Screening COC1CCN(Cc2c(C(=O)N3CCN(C4CCCCC4)CC3)nc3ccccn23)CC1 returned RanGTP-Impb inh 104.
Cc1cccc(N2CCN(C(=O)Cn3sc4nc(C)cc(C)c4c3=O)CC2C)c1 (centres undefined) was read as Hck-Nef inh inactive, Runt-SMMHC FRET 74, RanGTP-Impb inh inactive and Runt-CBFb FRET inactive.
For Cc1c(C)c2cc(Cl)c(O)c(CN3CCN(C)CC3)c2oc1=O the results were Hck-Nef inh 66, Runt-SMMHC FRET 127, RanGTP-Impb inh inactive and Runt-CBFb FRET 96.
`CN1c2ccc(Cl)cc2C(=O)NC1C1CC=CCC1` (centres undefined) gave Hck-Nef inh inactive, Runt-SMMHC FRET 94.8, RanGTP-Impb inh 29.6 and Runt-CBFb FRET inactive.
Screening CC(=O)Nc1ccc(S(=O)(=O)Nc2nc3ccccc3nc2Sc2nncn2C)cc1 returned Hck-Nef inh inactive, Runt-SMMHC FRET 72, RanGTP-Impb inh 36 and Runt-CBFb FRET inactive.
CC(C)=NNc1nc2c(c(=O)n(C)c(=O)n2C)n1CCc1ccccc1 was read as Hck-Nef inh inactive, Runt-SMMHC FRET inactive, RanGTP-Impb inh inactive and Runt-CBFb FRET inactive.
For Cc1cccn2c(=O)c3cc(C(=O)NCCN4CCOCC4)n(C)c3nc12 the results were RanGTP-Impb inh inactive.
`Cn1c(NNC(=O)c2ccccc2F)cc(=O)n(C)c1=O` gave Hck-Nef inh inactive, Runt-SMMHC FRET inactive, RanGTP-Impb inh inactive and Runt-CBFb FRET inactive.
Screening COc1ccc2cc(C3CC(c4ccco4)=NN3C(=O)CCC(=O)O)c(Cl)nc2c1 (centres undefined) returned Hck-Nef inh inactive, Runt-SMMHC FRET inactive, RanGTP-Impb inh inactive and Runt-CBFb FRET inactive.
For CCN(CC)c1ccc2c(c1)oc(=O)c1c(Cl)cc(=O)oc12 the results were Hck-Nef inh inactive, Runt-SMMHC FRET 62, RanGTP-Impb inh 67 and Runt-CBFb FRET inactive.
For NS(=O)(=O)c1ccc(N2N=C(c3ccccc3)CC2c2ccc(F)cc2)cc1 (centres undefined) the results were Hck-Nef inh 60.1, Runt-SMMHC FRET inactive, RanGTP-Impb inh inactive and Runt-CBFb FRET inactive.
Screening CCOc1ccccc1/C=C/c1nc2ccccc2[nH]c1=O returned RanGTP-Impb inh 71.
For CSC(=S)N/N=C/c1ccc(Br)cc1 the results were Hck-Nef inh inactive, Runt-SMMHC FRET inactive, RanGTP-Impb inh inactive and Runt-CBFb FRET inactive.
Screening O=[N+]([O-])c1ccc(-c2nnc(S)n2-c2ccccc2)cc1 returned RanGTP-Impb inh inactive.
COC(=O)CCC(=O)OC1(C)C(=O)C=C2C=C(C3CC3)N(Cc3ccc4c(c3)OCO4)C=C2C1=O (centres undefined) was read as Hck-Nef inh inactive, Runt-SMMHC FRET inactive, RanGTP-Impb inh inactive and Runt-CBFb FRET inactive.
Cc1ccc(-c2ccc(C3C(C#N)=C(N)Oc4n[nH]c(C)c43)o2)cc1 (centres undefined) was read as Hck-Nef inh inactive, Runt-SMMHC FRET inactive, RanGTP-Impb inh 39 and Runt-CBFb FRET inactive.
O=C(NCc1n[nH]c(=O)c2ccccc12)C1CC(=O)N(c2ccccc2)C1 (centres undefined) was read as RanGTP-Impb inh inactive.
Screening CCOC(=O)CSc1nnc2n1C(C)(C)Cc1ccccc1-2 returned Hck-Nef inh inactive, Runt-SMMHC FRET inactive, RanGTP-Impb inh inconclusive and Runt-CBFb FRET inactive.
Screening O=C(Nc1cccnc1)c1cc2c(s1)-c1ccccc1OC2 returned RanGTP-Impb inh inactive.
Screening CCN1/C(=C2\OC(=S)N(C)C2=O)Sc2ccccc21 returned Hck-Nef inh inactive, Runt-SMMHC FRET 63.8, RanGTP-Impb inh inactive and Runt-CBFb FRET inactive.
Screening CCc1cc2c(CN3CCN(CC)CC3)cc(=O)oc2cc1O returned Hck-Nef inh inactive, Runt-SMMHC FRET 61, RanGTP-Impb inh 115 and Runt-CBFb FRET inactive.
Screening CCOc1ccc2nc(NCCNC(=O)Nc3cccc(C)c3)c(C#N)cc2c1 returned Hck-Nef inh inactive, Runt-SMMHC FRET inactive, RanGTP-Impb inh inactive and Runt-CBFb FRET 88.
`N#C/C(=C\c1ccco1)c1nc2ccccc2s1` gave Hck-Nef inh inactive, Runt-SMMHC FRET inactive, RanGTP-Impb inh inactive and Runt-CBFb FRET inactive.
For O=C(NCCCN1CCCC(O)C1)c1cc(COc2ccc(F)cc2F)on1 (centres undefined) the results were RanGTP-Impb inh inactive.
For CCOC(=O)NC(Nc1sc2c(c1C(=O)OC)CCN(C)C2)(C(F)(F)F)C(F)(F)F the results were Hck-Nef inh inactive, Runt-SMMHC FRET inactive, RanGTP-Impb inh 56.5 and Runt-CBFb FRET inactive.

Source: PubChem BioAssay
